Source: paper PMC11559620 (Science Advances, 2024)
Changes are numbered by the printed parent chain. In names and notes the source's numbering stands. Ends that are not written are not given here.

Columns and labels:
CML18 [1] = biological target: T1, CML18 (Arabidopsis thaliana, UniProt Q9M8U1); assay: Isothermal titration calorimetry, CBD peptide; type: binding
T1 sequence (Q9M8U1 1-165): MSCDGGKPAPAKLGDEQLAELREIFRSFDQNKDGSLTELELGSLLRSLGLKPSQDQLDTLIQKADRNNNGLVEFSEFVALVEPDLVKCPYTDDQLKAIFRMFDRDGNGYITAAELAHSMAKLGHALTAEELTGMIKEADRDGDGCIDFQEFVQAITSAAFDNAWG
In short: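 ITC at 25°C: 200 μM CML18 was titrated into 20 μM CBD peptide in 2-μl injections at 150-s intervals, stirred at 750 rpm, in buffer C (pH 6.3) or D (pH 8.3), with 18 μM EGTA or 180 μM Ca2+. Heats from ligand-into-buffer controls were subtracted. Two titrations were run for each of two independent protein preparations.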

CML18 [2] = biological target: T1, CML18; assay: Far-UV circular dichroism of CML18:CML-BD complex; type: binding
In short: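 Far-UV CD (320–202 nm, 20°C, 1.0-mm quartz cuvette) of decalcified CML18, the synthetic CBD peptide, and a 1:1 protein:peptide mixture, each at pH 6.3 and 8.3. The spectrum expected for non-interacting samples was calculated as the sum of the two individual spectra and compared with the mixture.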

CML18 [3] = assay: Bimolecular fluorescence complementation, interaction with CML18; type: cell-based, Arabidopsis; conditions: leaves of N. benthamiana
In short: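 Agrobacterium GV3101 carrying BiFC constructs was co-infiltrated with a p19-transformed strain into 5- to 6-week-old N. benthamiana leaves. Full-length NHX1 or NHX2 and CML18 were each fused to complementary halves of eYFP. Empty pSPYCE(M) served as negative control. The lower epidermis was imaged by confocal microscopy (515-nm laser, 60× objective) under constant imaging settings, using a YFP filter.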

CML18 [4] = assay: Yeast two-hybrid assay, interaction with CML18; type: cell-based, Arabidopsis; conditions: for interaction with CML18 (Y2H): C-terminal cytosolic fragments, selective YNB media
In short: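 Strain AH109 was cotransformed with NHX C-terminal fragments in pGBKT7 (GAL4 BD) and CML17 or CML18 in pGADT7 (GAL4 AD), selected on YNB-Trp-Leu. Cultures were grown at 28°C to saturation (OD600 ~2), then 5-μl drops of 10-fold dilutions were spotted on YNB-Trp-Leu, -His-Trp-Leu and -Ade-Trp-Leu. Plates were incubated at 28°C for 3–4 days. p53/pSV40 served as positive control, empty vectors as negative.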

yeast vacuoles = assay: Vacuolar pH of yeast by BCECF-AM; type: cell-based, Saccharomyces cerevisiae; conditions: n = 8
C terminus of NHX1 = assay: Yeast two-hybrid assay, dimerization with C terminus of NHX1; type: cell-based, Arabidopsis; conditions: fig. S2; cytosolic C-terminal domains
AXT3K strain = assay: Complementation assay, hygromycin B resistance of yeast AXT3K; type: cell-based, Saccharomyces cerevisiae; conditions: YPD + HygB (50 μg/ml), 30°C
NHX1 = conditions: ref [15]; cited from earlier work
[5] = Far-UV circular dichroism of CML18; type: physicochemical
In short: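 CML18 was decalcified by dialysis against 20 mM EGTA, then re-dialysed into EGTA-free buffer C (20 mM MES pH 6.3, 80 mM KCl, 5 mM NaCl, 2 mM DTT) or buffer D (same, with 20 mM tris pH 8.3). Far-UV CD spectra (320–202 nm) were recorded at 0.2 mg/ml, 20°C, 1.0-mm quartz cuvette, with 180 μM Ca2+ or 18 μM EGTA.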

Tryptophan = type: physicochemical
In short: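 Decalcified CML18 was dialysed into buffer C (20 mM MES pH 6.3) or D (20 mM tris pH 8.3), both with 80 mM KCl, 5 mM NaCl, 2 mM DTT. Samples of 10 μl at 25 μM were loaded into UV capillaries and heated from 35 to 95°C at […]. The initial Trp emission ratio (350/330 nm) was taken at the start. For Ca2+ titrations, 20 μM EGTA was kept constant.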

For “DSIRGFLTRPTRTVHYYWRQFDDSFMRPVFGGR [CML-BD]”, the “complex formation with CML18” value (CML18 [1]; pH 6.3, presence of Ca2+) was “high-affinity complex is formed”, the “CML-BD binding sites per CML18 monomer” value (CML18 [1]; pH 6.3, model fit, equal affinity) was “two CML-BD binding sites with equal affinity per CML18 monomer” and the “helical content in solution” value (CML18 [2]; far-UV CD, 20°C, peptide alone) was “no helical content”. The “binding of CML18 to CBD peptide, pH dependence” value (CML18 [2]; far-UV CD, pH 6.3 versus 8.3) was “mostly favored at acidic pH”, the “α-helical content of the mixture with CML18” value (CML18 [2]; pH 6.3, 1:1 protein:peptide, far-UV CD, relative to CML18 alone) was “increased α-helical content” and the “interaction with CML18” value (CML18 [2]; pH 8.3, absence of Ca2+) was “no interaction is observed”. The “helicity of the mixture with CML18” value (CML18 [2]; pH 8.3, 1:1 protein:peptide, far-UV CD) was “only a small increase in helicity”.

In the case of “NHX1∆CBD: NHX1 with the CBD deleted (residues S486 to G516)”, the “interaction with CML18 (BiFC)” value (CML18 [3]) is reported as “lost the interaction with CML18”, the “interaction with CML18 (Y2H)” value (CML18 [4]) is reported as “tested negative” and the “vacuolar pH (pHvac)” value (yeast vacuoles) is reported as “overly acidic”.

B1: NHX2: vacuolar exchanger; C-terminal residues G434 to P546 in Y2H (protein, UniProt Q56XP4 434-546, looked up, fragment)
chain: GMLTKPLIRYLMPHQKATTSTTSMLSDDSTPKSIHIPLLDGEQLDSFELPGSHQDVPRPNSLRGFLMRPTRTVHYYWRQFDDAFMRPVFGGRGFVPFVPGSPTERSSHDLSKP
With B1 the “interaction with CML18 (BiFC)” value (CML18 [3]) was “interacted with CML18”, the “homodimerization / heterodimerization (Y2H)” value (C terminus of NHX1) was “positive results” and the “interaction with CML18 (Y2H)” value (CML18 [4]) was “strongly”. For the same molecule, the “HygB resistance / protein activity in AXT3K” value (AXT3K strain) was “suppressed the HygB sensitivity”.

B2: CML18: calmodulin-like protein of Arabidopsis, At3g03000 (protein)
chain: T1 sequence (Q9M8U1 1-165)
modifications: left off: cYFP (C-terminal half of YFP), C-terminal, kept
For B2, the “effect on K+/H+ and Na+/H+ exchange rates of NHX1” value (NHX1) is listed as “inhibition”, the “effect on K+/H+ transport by NHX1” value (NHX1) is listed as “inhibit” and the “CD spectrum change upon addition of Ca2+ or EGTA” value ([5]; 180 μM Ca2+ or 18 μM EGTA, pH 6.3 and 8.3) is listed as “no noticeable changes in the spectrum”. The “CD peak at 222 nm” value ([5]; pH 6.3 compared to pH 8.3, 0.2 mg/ml, 20°C) was “clear increase of the peak at 222 nm at pH 6.3 compared to pH 8.3” and the “W164 fluorescence red shift” value (Tryptophan; pH 6.3 versus pH 8.3, 350/330 nm, 25 μM CML18) was “remarkable red shift”.

B3: CML18-D161N (protein, UniProt Q9M8U1 1-165, looked up, variant D161N)
Probable calcium-binding …: T1 sequence (Q9M8U1 1-165) with D161N
With B3 the “far-UV CD spectrum compared with WT at pH 6.3” value ([5]; fig. S6) was “nearly identical to that of the WT protein at pH 6.3” and the “350-nm/330-nm emission ratio, pH dependence” value (Tryptophan; pH 6.3 and 8.3) was “remained constant regardless of pH”.

B4: NHX4: vacuolar exchanger; C-terminal residues T437 to C529 in Y2H (protein)
chain: TKPLVNYLLPQDASHNTGNRGKRTEPGSPKEDATLPLLSFDESASTNFNRAKDSISLLMEQPVYTIHRYWRKFDDTYMRPIFGGPRRENQPEC
modifications: left off: Gal4 DNA-binding domain (vector pGBKT7), end not stated, kept
For B4, the “interaction with CML18 (Y2H)” value (CML18 [4]) was “strongly”.

B5: W502A: NHX1 mutant in the CBD (protein, UniProt Q68KI4 1-538, looked up, variant W502A)
Sodium/hydrogen exchanger 1: MLDSLVSKLPSLSTSDHASVVALNLFVALLCACIVLGHLLEENRWMNESITALLIGLGTGVTILLISKGKSSHLLVFSEDLFFIYLLPPIIFNAGFQVKKKQFFRNFVTIMLFGAVGTIISCTIISLGVTQFFKKLDIGTFDLGDYLAIGAIFAATDSVCTLQVLNQDETPLLYSLVFGEGVVNDATSVVVFNAIQSFDLTHLNHEAAFHLLGNFLYLFLLSTLLGAATGLISAYVIKKLYFGRHSTDREVALMMLMAYLSYMLAELFDLSGILTVFFCGIVMSHYTWHNVTESSRITTKHTFATLSFLAETFIFLYVGMDALDIDKWRSVSDTPGTSIAVSSILMGLVMVGRAAFVFPLSFLSNLAKKNQSEKINFNMQVVIWWSGLMRGAVSMALAYNKFTRAGHTDVRGNAIMITSTITVCLFSTVVFGMLTKPLISYLLPHQNATTSMLSDDNTPKSIHIPLLDQDSFIEPSGNHNVPRPDSIRGFLTRPTRTVHYYARQFDDSFMRPVFGGRGFVPFVPGSPTERNPPDLSKA
With B5 the “interaction with CML18 (Y2H)” value (CML18 [4]) was “essential for the interaction” and the “HygB resistance / protein activity in AXT3K” value (AXT3K strain) was “inactive”.

B6: H285L (protein, UniProt Q68KI4 1-538, looked up, variant H285L)
Sodium/hydrogen exchanger 1: B5 Sodium/hydrogen exchanger 1 with H285L, A502W
In the case of B6, the “HygB resistance / protein activity in AXT3K” value (AXT3K strain) is reported as “inactive”.

B7: H499L: NHX1 mutant within the CBD (protein, UniProt Q68KI4 1-538, looked up, variant H499L)
Sodium/hydrogen exchanger 1: B5 Sodium/hydrogen exchanger 1 with H499L, A502W
For B7, the “interaction with CML18 (Y2H)” value (CML18 [4]) was “not as strong as with the WT NHX1”, the “growth of cells coexpressing CML18 (Y2H)” value (CML18 [4]; YNB-His) was “able to grow” and the “growth of cells coexpressing CML18 (Y2H)” value (CML18 [4]; YNB-His-Ade) was “not in the more stringent media YNB-His-Ade”. For the same molecule, the “HygB resistance / protein activity in AXT3K” value (AXT3K strain) was “supported grow” and the “vacuolar pH (pHvac)” value (yeast vacuoles) was “no substantial differences”.

B8: H479L: NHX1 mutant outside the CBD, control (protein, UniProt Q68KI4 1-538, looked up, variant H479L)
Sodium/hydrogen exchanger 1: B5 Sodium/hydrogen exchanger 1 with H479L, A502W
For B8, the “HygB resistance / protein activity in AXT3K” value (AXT3K strain) was “supported grow” and the “vacuolar pH (pHvac)” value (yeast vacuoles) was “no substantial differences”.

B9: H479L-H499L (protein, UniProt Q68KI4 1-538, looked up, variant H479L H499L)
Sodium/hydrogen exchanger 1: B5 Sodium/hydrogen exchanger 1 with H479L, H499L, A502W
With B9 the “HygB resistance / protein activity in AXT3K” value (AXT3K strain) was “supported grow” and the “vacuolar pH (pHvac)” value (yeast vacuoles) was “no substantial differences”.

B10: Y286A (protein, UniProt Q68KI4 1-538, looked up, variant Y286A)
Sodium/hydrogen exchanger 1: B5 Sodium/hydrogen exchanger 1 with Y286A, A502W
In the case of B10, the “HygB resistance / protein activity in AXT3K” value (AXT3K strain) is reported as “inactive”.

B11: D506A: NHX1 mutant in the CBD (protein, UniProt Q68KI4 1-538, looked up, variant D506A)
Sodium/hydrogen exchanger 1: B5 Sodium/hydrogen exchanger 1 with A502W, D506A
With B11 the “interaction with CML18 (Y2H)” value (CML18 [4]) was “essential for the interaction” and the “HygB resistance / protein activity in AXT3K” value (AXT3K strain) was “inactive”.
